Measurements published in ChEMBL document CHEMBL3425440, “ent-Kaurane Diterpenoids from Chinese Liverworts and Their Antitumor Activities through Michael Addition As Detected in Situ by a Fluorescence Probe” (J Med Chem, 2015).

Columns and labels:
[1] = Cytotoxicity against human Saos2 cells assessed as cell viability after 24 hrs by MTT assay; type: functional, cell-based; settings: SAOS-2, 24 h
Summary of the method: (§1)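 Cells grown to about 50−70% confluence at 37 °C, 5% CO2, then exposed to compounds 24 h (DMSO vehicle control, cisplatin positive control). MTT (5 mg/mL stock) added for 4 h, formazan dissolved in DMSO, absorbance read at 570 nm. IC50 derived from percent viability; at least three independent experiments, mean ± SD.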

[2] = Cytotoxicity against human A172 cells assessed as cell viability after 24 hrs by MTT assay; type: functional, cell-based; settings: A 172, 24 h; summary of the method: as §1
[3] = Cytotoxicity against human SKOV3 cells assessed as cell viability after 24 hrs by MTT assay; type: functional, cell-based; settings: SK-OV-3, 24 h; summary of the method: as §1
[4] = Cytotoxicity against human RWPE1 cells assessed as cell viability after 24 hrs by MTT assay; type: cell-based; settings: RWPE-1, 24 h; summary of the method: as §1
LNCaP = experiment: Cytotoxicity against human LNCAP cells assessed as cell viability after 24 hrs by MTT assay; type: functional, cell-based; summary of the method: as §1
[5] = Cytotoxicity against human SH-SY5Y cells assessed as cell viability after 24 hrs by MTT assay; type: functional, cell-based; summary of the method: as §1
NCI-H1299 = experiment: Cytotoxicity against human NCI-H1299 cells assessed as cell viability after 24 hrs by MTT assay; type: functional, cell-based; settings: NCI-H1299, 24 h; summary of the method: as §1
[6] = Cytotoxicity against human HL60 cells assessed as cell viability after 24 hrs by MTT assay; type: functional, cell-based; settings: HL-60, 24 h; summary of the method: as §1
[7] = Cytotoxicity against human PC3 cells assessed as cell viability after 24 hrs by MTT assay; type: functional, cell-based; settings: PC-3, 24 h; summary of the method: as §1
MDA-MB-231 = experiment: Cytotoxicity against human MDA-MB-231 cells assessed as cell viability after 24 hrs by MTT assay; type: functional, cell-based; settings: MDA-MB-231, 24 h; summary of the method: as §1
K562 = experiment: Cytotoxicity against human K562 cells assessed as cell viability after 24 hrs by MTT assay; type: functional, cell-based; settings: K562, 24 h; summary of the method: as §1
LoVo = experiment: Cytotoxicity against human LoVo cells assessed as cell viability after 24 hrs by MTT assay; type: functional, cell-based; summary of the method: as §1
[8] = Cytotoxicity against human T24 cells assessed as cell viability after 24 hrs by MTT assay; type: functional, cell-based; settings: T-24, 24 h; summary of the method: as §1
DU-145 = experiment: Cytotoxicity against human DU145 cells assessed as cell viability after 24 hrs by MTT assay; type: functional, cell-based; settings: DU-145, 24 h; summary of the method: as §1

Compound | IC50 [1] [µM] | IC50 [2] [µM] | IC50 [3] [µM] | IC50 [4] [µM] | IC50 (LNCaP) [µM] | IC50 [5] [µM] | IC50 (NCI-H1299) [µM] | IC50 [6] [µM] | IC50 [7] [µM] | IC50 (MDA-MB-231) [µM] | IC50 (K562) [µM] | IC50 (LoVo) [µM] | IC50 [8] [µM] | IC50 (DU-145) [µM]
CC1=C[C@]23C[C@H]1CC[C@H]2[C@@]1(C)[C@H](C[C@H]3O)C(C)(C)CC[C@@H]1O | > 50 | > 50 | > 50 | > 50 | > 50 | > 50 | > 50 | > 50 | > 50 | > 50 | > 50 | > 50 | > 50 | > 50
C[C@@H]1C(=O)[C@@]23CC[C@@H]4C(C)(C)CCC[C@@]4(C)[C@@H]2[C@@H](O)C[C@@H]1C3 | > 50 | > 50 | > 50 | > 50 | > 50 | > 50 | > 50 | > 50 | > 50 | > 50 | > 50 | > 50 | > 50 | > 50
C=C1[C@@H]2CC(=O)[C@H]3[C@]4(C)CCCC(C)(C)[C@H]4[C@@H](O)C[C@]3(C2)[C@@H]1O | > 50 | > 50 | > 50 | > 50 | > 50 | > 50 | > 50 | > 50 | > 50 | > 50 | > 50 | > 50 | > 50 | > 50
C=C1[C@@H]2CC[C@H]3[C@]4(C)CCCC(C)(C)[C@H]4[C@@H](O)C[C@]3(C2)[C@@H]1O | > 50 | > 50 | > 50 | > 50 | > 50 | > 50 | > 50 | > 50 | > 50 | > 50 | > 50 | > 50 | > 50 | > 50
C=C1C[C@]23C[C@H]1CC[C@H]2[C@@]1(C)[C@H](C[C@H]3O)C(C)(C)CC[C@@H]1O | > 50 | > 50 | > 50 | > 50 | > 50 | > 50 | > 50 | > 50 | > 50 | > 50 | > 50 | > 50 | > 50 | > 50
C=C1C(=O)[C@@]23CC[C@@H]4C(C)(C)CCC[C@@]4(C)C2=CC[C@]1(O)C3 | 1.3 | 3.8 | 1.8 | 6.2 | 3.2 | 1.2 | 2.4 | 1 | 3.2 | 4.2 | 1.9 | 1.8 | 1.7 | 5.5
C[C@H]1C(=O)[C@@]23CC[C@@H]4[C@](C)(CO)CCC[C@@]4(C)C2=CC[C@]1(O)C3 | > 50 | > 50 | > 50 | > 50 | > 50 | > 50 | > 50 | > 50 | > 50 | > 50 | > 50 | > 50 | > 50 | > 50
C=C1C(=O)[C@H]2C[C@@H]1CC1=C2[C@]2(C)CCC[C@](C)(CO)[C@H]2CC1 | 35.5 | > 50 | > 50 | > 50 | > 50 | 33.8 | > 50 | 23.6 | > 50 | > 50 | 41.7 | 35.2 | 49.1 | > 50
C=C1C(O)[C@@]23CC[C@H]4[C@@](C)(CCC[C@@]4(C)C(=O)OCCN4CCN(C)CC4)[C@@H]2CC[C@]1(O)C3 (stereo partly specified) | > 50 | > 50 | > 50 | > 50 | > 50 | > 50 | > 50 | > 50 | > 50 | > 50 | > 50 | > 50 | > 50 | > 50
C=C1C[C@]23C[C@H]1CC[C@H]2[C@@]1(C)[C@H](C[C@H]3OC(C)=O)C(C)(C)CC[C@@H]1O | > 50 | > 50 | > 50 | > 50 | > 50 | > 50 | > 50 | > 50 | > 50 | > 50 | > 50 | > 50 | > 50 | > 50
C=C1[C@@H]2C[C@@H](O)[C@H]3[C@]4(C)CCCC(C)(C)[C@H]4CC[C@]3(C2)[C@@H]1O | > 50 | > 50 | > 50 | > 50 | > 50 | > 50 | > 50 | > 50 | > 50 | > 50 | > 50 | > 50 | > 50 | > 50
C=C1[C@@H]2CC[C@@H]3[C@@](CC[C@@H]4C(C)(C)CC[C@H](O)[C@]43C)(C2)[C@H]1O | > 50 | > 50 | > 50 | > 50 | > 50 | > 50 | > 50 | > 50 | > 50 | > 50 | > 50 | > 50 | > 50 | > 50
C[C@@H]1C(=O)[C@H]2C[C@]1(O)CC1=C2[C@]2(C)CCCC(C)(C)[C@H]2CC1 | > 50 | > 50 | > 50 | > 50 | > 50 | > 50 | > 50 | > 50 | > 50 | > 50 | > 50 | > 50 | > 50 | > 50
C=C1C(=O)[C@@]23CC[C@@H]4C(C)(C)CCC[C@@]4(C)[C@@H]2[C@@H](O)C[C@@H]1C3 | 1.4 | 3.2 | 1.7 | 5.2 | 2.5 | 0.7 | 2.6 | 0.9 | 1.9 | 4.8 | 1.5 | 1.4 | 2.1 | 4.5
C[C@@H]1C(=O)[C@@]23CC[C@@H]4[C@@](C)(CO)CCC[C@@]4(C)C2=CC[C@]1(O)C3 | > 50 | > 50 | > 50 | > 50 | > 50 | > 50 | > 50 | > 50 | > 50 | > 50 | > 50 | > 50 | > 50 | > 50
C=C1C(O)[C@@]23CC[C@H]4[C@@](C)(CCC[C@@]4(C)C(=O)OCCBr)[C@@H]2CC[C@]1(O)C3 (stereo partly specified) | > 50 | > 50 | > 50 | > 50 | > 50 | > 50 | > 50 | > 50 | > 50 | > 50 | > 50 | > 50 | > 50 | > 50
C=C1C[C@@]23CC[C@H]4[C@@](C)(CCC[C@]4(C)C(=O)O)[C@@H]2CC[C@@H]1C3 | > 50 | > 50 | > 50 | > 50 | > 50 | > 50 | > 50 | > 50 | > 50 | > 50 | > 50 | > 50 | > 50 | > 50
C=C1C[C@]23C[C@H]1CC[C@H]2[C@]1(C)CCCC(C)(C)[C@H]1C[C@H]3O | > 50 | > 50 | > 50 | > 50 | > 50 | > 50 | > 50 | > 50 | > 50 | > 50 | > 50 | > 50 | > 50 | > 50
C[C@@H]1C(=O)[C@@]23CC[C@@H]4C(C)(C)[C@H](O)CC[C@@]4(C)[C@@H]2[C@@H](O)C[C@@H]1C3 | > 50 | > 50 | > 50 | > 50 | > 50 | > 50 | > 50 | > 50 | > 50 | > 50 | > 50 | > 50 | > 50 | > 50
